Source: publication PMC2077835 (Drug metabolism and disposition: the biological fate of …, 2006)
Values belong to the compound of their own block, whether it stands above or below them.

What was measured:
recombinant CYP4F3B = target: T1, recombinant CYP4F3B (Homo sapiens, UniProt Q08477); experiment: Chemical inhibition of M1 formation by recombinant CYP4F3B; format: biochemical
T1 sequence (Q08477 1-520 isoform Q08477-2): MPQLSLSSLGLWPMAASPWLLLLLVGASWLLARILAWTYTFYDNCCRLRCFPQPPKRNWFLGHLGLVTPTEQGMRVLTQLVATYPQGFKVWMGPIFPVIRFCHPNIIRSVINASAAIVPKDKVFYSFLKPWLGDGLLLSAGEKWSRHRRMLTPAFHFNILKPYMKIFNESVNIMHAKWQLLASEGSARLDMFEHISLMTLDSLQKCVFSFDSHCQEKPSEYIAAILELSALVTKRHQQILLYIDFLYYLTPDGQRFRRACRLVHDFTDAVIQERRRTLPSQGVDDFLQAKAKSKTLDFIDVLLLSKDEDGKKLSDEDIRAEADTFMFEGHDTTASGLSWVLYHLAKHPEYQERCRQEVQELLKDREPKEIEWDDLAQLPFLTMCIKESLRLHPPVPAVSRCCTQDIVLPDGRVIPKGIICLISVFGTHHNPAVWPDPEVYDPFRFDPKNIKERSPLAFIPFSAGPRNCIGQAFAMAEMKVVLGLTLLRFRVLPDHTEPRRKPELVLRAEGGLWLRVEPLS

recombinant CYP4F2 = target: T2, recombinant CYP4F2 (Homo sapiens, UniProt P78329); experiment: Chemical inhibition of M1 formation by recombinant CYP4F2; format: biochemical
T2 sequence (P78329 5-520): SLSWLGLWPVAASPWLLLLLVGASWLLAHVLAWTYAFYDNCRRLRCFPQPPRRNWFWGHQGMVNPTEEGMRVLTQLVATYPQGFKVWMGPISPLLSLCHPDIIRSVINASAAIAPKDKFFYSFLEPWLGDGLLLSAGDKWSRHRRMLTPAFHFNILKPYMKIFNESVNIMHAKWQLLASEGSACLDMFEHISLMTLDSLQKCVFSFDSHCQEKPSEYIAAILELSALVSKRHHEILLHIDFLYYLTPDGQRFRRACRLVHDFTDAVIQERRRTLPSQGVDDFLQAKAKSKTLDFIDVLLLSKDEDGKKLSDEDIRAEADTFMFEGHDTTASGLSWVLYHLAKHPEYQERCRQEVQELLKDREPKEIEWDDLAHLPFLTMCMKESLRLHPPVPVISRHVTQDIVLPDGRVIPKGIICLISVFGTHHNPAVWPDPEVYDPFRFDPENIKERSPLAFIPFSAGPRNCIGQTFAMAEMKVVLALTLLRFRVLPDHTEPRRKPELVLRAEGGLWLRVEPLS

[1] = tested on: M1 formation by human liver microsomes; experiment: Chemical inhibition of M1 formation by HLMs; format: biochemical
CYP2J2 [2] = target: T3, CYP2J2 (Homo sapiens, UniProt P51589); experiment: Chemical inhibition of M1 formation by recombinant CYP2J2; format: biochemical
T3 sequence (P51589 1-502): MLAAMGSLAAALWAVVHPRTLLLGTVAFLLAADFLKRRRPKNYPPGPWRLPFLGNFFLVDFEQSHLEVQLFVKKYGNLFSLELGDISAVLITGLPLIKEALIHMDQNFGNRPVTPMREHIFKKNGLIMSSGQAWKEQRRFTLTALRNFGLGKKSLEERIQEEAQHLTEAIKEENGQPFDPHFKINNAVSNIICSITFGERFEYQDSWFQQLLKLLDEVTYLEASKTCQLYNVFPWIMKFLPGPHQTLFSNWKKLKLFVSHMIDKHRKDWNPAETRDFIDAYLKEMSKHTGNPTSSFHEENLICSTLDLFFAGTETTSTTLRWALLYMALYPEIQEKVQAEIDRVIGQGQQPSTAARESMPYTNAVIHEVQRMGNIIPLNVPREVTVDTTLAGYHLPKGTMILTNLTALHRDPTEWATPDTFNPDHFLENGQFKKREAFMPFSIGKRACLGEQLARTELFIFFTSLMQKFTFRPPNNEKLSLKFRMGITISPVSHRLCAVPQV

[3] = Incubation of DB289 with pooled human liver microsomes; format: in vitro ADME; details: 15 μM DB289, 0.2 mg/ml HLMs, 0-120 min
Outline: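 Pooled liver microsomes (50 donors, mixed gender) at 0.2 mg/ml with 15 μM substrate in a 1 ml mix, equilibrated 5 min at 37°C, then started with NADPH. Aliquots taken at 0, 5, 15, 30 and 120 min into ice-cold acetonitrile. LC/UV at 359 nm against an external 0.1–15 μM calibration; metabolites identified by retention time versus synthetic standards. Single determination; controls lacked NADPH, protein or substrate.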

[4] = HLMs, ref Zimmerlin and Patten (2000), cited from earlier work
CYP2J2 [5] = details: ref Hashizume et al. (2002); cited from earlier work
[6] = 0.2 μM and 1 μM, 10 pmol/ml P450, 3 μM DB289
[7] = read-out: inhibition of M1 formation
[8] = 100 μM inhibitor, 10 pmol/ml P450, 3 μM DB289

activation of M1 formation at low concentrations (recombinant CYP4F3B; [6]): appeared to activate
activation of M1 formation at low concentrations (recombinant CYP4F2; [6]): activation was not observed
activation of M1 formation at low concentrations (CYP2J2 [2]; [6]): activation was not observed
SMILES: C#CCCCCCCCCCCCCCCCC(=O)O [17-ODYA, 17-Octadecynoic acid]
inhibition of M1 formation ([1]; 1 μM inhibitor, 15 min preincubation, 0.2 mg/ml HLM, 3 μM DB289): 39%
inhibition of M1 formation ([1]; 10 μM inhibitor, 15 min preincubation, 0.2 mg/ml HLM, 3 μM DB289): 84%

SMILES: Nn1nnc2ccccc21 [ABT, 1-aminobenzotriazole]
inhibition of M1 formation relative to control ([1]; 100 μM inhibitor, 15 min preincubation, 0.2 mg/ml HLM, 3 μM DB289, 5 min): 86%

concentration of metabolite formed from DB289 [3]: below the lower level of quantification
SMILES: N=C(N)c1ccc(-c2ccc(-c3ccc(C(=N)N)cc3)o2)cc1 [DB75, 2,5-bis(4-amidinophenyl) furan]

SMILES: CCCCCCCCc1ccc(CCC(N)(CO)CO)cc1 [FTY720, 2-amino-2-[2-(4-octylphenyl)ethyl]-1,3-propanediol]
Vmax of ω-hydroxylation [4]: 1850 pmol/min/mg protein
Km ([4]; read-out: apparent Km of ω-hydroxylation): 180 µM

inhibition at 0.02 µM (recombinant CYP4F3B; [7]): 79%
inhibition at 0.02 µM (recombinant CYP4F2; [7]): 82%
SMILES: CCCCc1ccc(N=CNO)c(C)c1 [HET0016, N-hydroxy-N′-(4-n-butyl-2-methylphenyl)formamidine]
inhibition of M1 formation ([1]; 0.1 μM inhibitor, 0.2 mg/ml HLM, 3 μM DB289): 78%
inhibition of M1 formation ([1]; 0.5 μM inhibitor, 0.2 mg/ml HLM, 3 μM DB289): 95%

inhibition of M1 formation (recombinant CYP4F3B; [8]): potently inhibited
inhibition of M1 formation (recombinant CYP4F2; [8]): potently inhibited
SMILES: CCCCC/C=C\C/C=C\C/C=C\C/C=C\CCCC(=O)O [arachidonic acid]
inhibition of M1 formation ([1]; 500 μM inhibitor, 0.2 mg/ml HLM, 3 μM DB289): 60%
inhibition of M1 formation ([1]; inhibitor up to 100 μM, 0.2 mg/ml HLM, 3 μM DB289): no effect

SMILES: CC(C)(C)c1ccc(C(=O)CCCN2CCC(OC(c3ccccc3)c3ccccc3)CC2)cc1 [ebastine]
Km (CYP2J2 [5]): 1300 nM

inhibition of M1 formation (recombinant CYP4F3B; 3 μM inhibitor, 10 pmol/ml P450, 3 μM DB289, 15 min): no effect
inhibition at 3 µM (recombinant CYP4F2; [7]): 87%
inhibition at 5 min, 3 μM (CYP2J2 [2]; human, recombinant CYP2J2, pH 7.4, probe DB289 (3 μM), conversion to M1): 93%
SMILES: CC(=O)N1CCN(c2ccc(OCC3COC(Cn4ccnc4)(c4ccc(Cl)cc4Cl)O3)cc2)CC1 (stereo not shown) [ketoconazole]
inhibition of M1 formation ([1]; 3 μM inhibitor, 0.2 mg/ml HLM, 3 μM DB289, 5 min, Fig. 4): 61%
inhibition of M1 formation ([1]; 3 μM inhibitor, 0.2 mg/ml pooled HLMs (different lot), 3 μM DB289, 5 min, Fig. 8): ~43%

SMILES: CO[C@H]1C[C@H](O[C@H]2[C@H](C)[C@@H](O[C@@H]3O[C@H](C)C[C@H](N(C)C)[C@H]3OC(C)=O)[C@@H](C)C[C@@]3(CO3)C(=O)[C@H](C)[C@@H](OC(C)=O)[C@@H](C)[C@@H](C)OC(=O)[C@@H]2C)O[C@@H](C)[C@@H]1OC(C)=O [troleandomycin]
inhibition of M1 formation ([1]; 50 or 100 μM inhibitor, 0.2 mg/ml HLM, 3 μM DB289): did not inhibit

SMILES: O=c1cc(-c2ccccc2)oc2c1ccc1ccccc12 [α-naphthoflavone]
inhibition of M1 formation ([1]; 1 μM inhibitor, 0.2 mg/ml HLM, 3 μM DB289, 5 min): negligible inhibition
